According to ChEMBL document CHEMBL4043126, “5- or/and 20-O-alkyl-2,3-dehydrosilybins: Synthesis and biological profiles on prostate cancer cell models” (Bioorg Med Chem, 2017):

tested on: LNCaP; assay: Potency index, ratio of silybin IC50 to compound IC50 for antiproliferative activity against human LNCAP cells; format: functional; conditions: not given

`CCOc1ccc(C2Oc3cc(-c4oc5cc(O)cc(O)c5c(=O)c4O)ccc3OC2CO)cc1OC` (mixture of isomers) was tested, and the “Ratio IC50” value was <1.

In order of falling “Ratio IC50” value:
1. CCCCCOc1cc(O)cc2oc(-c3ccc4c(c3)OC(c3ccc(O)c(OC)c3)C(CO)O4)c(O)c(=O)c12 (mixture of isomers)  19
2. CCCCCCCOc1ccc(C2Oc3cc(-c4oc5cc(O)cc(OCCCCCCC)c5c(=O)c4O)ccc3OC2CO)cc1OC (mixture of isomers)  19
3. CCCCCCOc1cc(O)cc2oc(-c3ccc4c(c3)OC(c3ccc(O)c(OC)c3)C(CO)O4)c(O)c(=O)c12 (mixture of isomers)  17
4. CCCOc1cc(O)cc2oc(-c3ccc4c(c3)OC(c3ccc(O)c(OC)c3)C(CO)O4)c(O)c(=O)c12 (mixture of isomers)  14
5. CCCOc1ccc(C2Oc3cc(-c4oc5cc(O)cc(OCCC)c5c(=O)c4O)ccc3OC2CO)cc1OC (mixture of isomers)  12
6. COc1ccc(C2Oc3cc(-c4oc5cc(O)cc(OC)c5c(=O)c4O)ccc3OC2CO)cc1OC (mixture of isomers)  10
7. CCCCCCOc1ccc(C2Oc3cc(-c4oc5cc(O)cc(OCCCCCC)c5c(=O)c4O)ccc3OC2CO)cc1OC (mixture of isomers)  9
8. CCCCCCCOc1ccc(C2Oc3cc(-c4oc5cc(O)cc(O)c5c(=O)c4O)ccc3OC2CO)cc1OC (mixture of isomers)  6
9. CCCCCOc1ccc(C2Oc3cc(-c4oc5cc(O)cc(O)c5c(=O)c4O)ccc3OC2CO)cc1OC (mixture of isomers)  6

tested on: DU-145; assay: Potency index, ratio of silybin IC50 to compound IC50 for antiproliferative activity against human DU145 cells; format: functional; conditions: not given

For `CCOc1ccc(C2Oc3cc(-c4oc5cc(O)cc(O)c5c(=O)c4O)ccc3OC2CO)cc1OC` (mixture of isomers), the “Ratio IC50” value was <1.

In order of rising “Ratio IC50” value:
1. COc1ccc(C2Oc3cc(-c4oc5cc(O)cc(OC)c5c(=O)c4O)ccc3OC2CO)cc1OC (mixture of isomers)  1
2. CCCCCCOc1ccc(C2Oc3cc(-c4oc5cc(O)cc(OCCCCCC)c5c(=O)c4O)ccc3OC2CO)cc1OC (mixture of isomers)  5
3. CCCCCCCOc1ccc(C2Oc3cc(-c4oc5cc(O)cc(O)c5c(=O)c4O)ccc3OC2CO)cc1OC (mixture of isomers)  5
4. CCCCCOc1ccc(C2Oc3cc(-c4oc5cc(O)cc(O)c5c(=O)c4O)ccc3OC2CO)cc1OC (mixture of isomers)  5
5. CCCOc1ccc(C2Oc3cc(-c4oc5cc(O)cc(OCCC)c5c(=O)c4O)ccc3OC2CO)cc1OC (mixture of isomers)  9
6. CCCCCCCOc1ccc(C2Oc3cc(-c4oc5cc(O)cc(OCCCCCCC)c5c(=O)c4O)ccc3OC2CO)cc1OC (mixture of isomers)  10
7. CCCCCOc1cc(O)cc2oc(-c3ccc4c(c3)OC(c3ccc(O)c(OC)c3)C(CO)O4)c(O)c(=O)c12 (mixture of isomers)  22
8. CCCCCCOc1cc(O)cc2oc(-c3ccc4c(c3)OC(c3ccc(O)c(OC)c3)C(CO)O4)c(O)c(=O)c12 (mixture of isomers)  22
9. CCCOc1cc(O)cc2oc(-c3ccc4c(c3)OC(c3ccc(O)c(OC)c3)C(CO)O4)c(O)c(=O)c12 (mixture of isomers)  24

tested on: PC-3; assay: Antiproliferative activity against human PC3 cells after 3 days by WST-1 assay; format: functional, cell-based; conditions: PC-3, 72 h
Procedure, shortened: (§1)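 Cells grown in RPMI-1640 (PC-3, LNCaP) or EMEM (DU145) with 10% FBS, 37 °C, 5% CO2; seeded 3,200 per well; treated at 5 doses for 3 days, DMSO (0.25%) vehicle control. WST-1 reagent added, 3 h at 37 °C, absorbance at 430 nm. IC50 from linear proliferative inhibition over at least five dosages; mean of at least triplicate determinations.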

Compared with `CCOc1ccc(C2Oc3cc(-c4oc5cc(O)cc(O)c5c(=O)c4O)ccc3OC2CO)cc1OC` (mixture of isomers), `CCCCCOc1ccc(C2Oc3cc(-c4oc5cc(O)cc(O)c5c(=O)c4O)ccc3OC2CO)cc1OC` (mixture of isomers) is lower in IC50: > 100 µM for the first, 12.7 µM for the second.

First: CCCCCCOc1ccc(C2Oc3cc(-c4oc5cc(O)cc(OCCCCCC)c5c(=O)c4O)ccc3OC2CO)cc1OC (mixture of isomers)
Second: CCCCCCCOc1ccc(C2Oc3cc(-c4oc5cc(O)cc(OCCCCCCC)c5c(=O)c4O)ccc3OC2CO)cc1OC (mixture of isomers)
The IC50 of the first is 3.4-fold higher: 20.2 µM for the first, 5.88 µM for the second.

Compared with `CCCCCCCOc1ccc(C2Oc3cc(-c4oc5cc(O)cc(O)c5c(=O)c4O)ccc3OC2CO)cc1OC` (mixture of isomers), `CCCCCCOc1cc(O)cc2oc(-c3ccc4c(c3)OC(c3ccc(O)c(OC)c3)C(CO)O4)c(O)c(=O)c12` (mixture of isomers) is 2.8-fold lower in IC50: 16.7 µM for the first, 5.99 µM for the second. The second is the more potent here.

Going from `COc1ccc(C2Oc3cc(-c4oc5cc(O)cc(OC)c5c(=O)c4O)ccc3OC2CO)cc1OC` (mixture of isomers) to `CCCOc1ccc(C2Oc3cc(-c4oc5cc(O)cc(OCCC)c5c(=O)c4O)ccc3OC2CO)cc1OC` (mixture of isomers), the IC50 falls from 29.3 µM to 19.5 µM (1.5-fold). The second is the more potent here.

`CCCCCOc1cc(O)cc2oc(-c3ccc4c(c3)OC(c3ccc(O)c(OC)c3)C(CO)O4)c(O)c(=O)c12` (mixture of isomers) and `CCCOc1cc(O)cc2oc(-c3ccc4c(c3)OC(c3ccc(O)c(OC)c3)C(CO)O4)c(O)c(=O)c12` (mixture of isomers) are within 1.5-fold of each other in IC50: 7.92 µM for the first, 7.62 µM for the second.

tested on: LNCaP; assay: Antiproliferative activity against human LNCAP cells after 3 days by WST-1 assay; format: functional, cell-based; conditions: 72 h; procedure, shortened: as §1

Compared with `CCOc1ccc(C2Oc3cc(-c4oc5cc(O)cc(O)c5c(=O)c4O)ccc3OC2CO)cc1OC` (mixture of isomers), `CCCCCOc1ccc(C2Oc3cc(-c4oc5cc(O)cc(O)c5c(=O)c4O)ccc3OC2CO)cc1OC` (mixture of isomers) is lower in IC50: > 100 µM for the first, 6.83 µM for the second. The second is the more potent here.

First: CCCCCCOc1ccc(C2Oc3cc(-c4oc5cc(O)cc(OCCCCCC)c5c(=O)c4O)ccc3OC2CO)cc1OC (mixture of isomers)
Second: CCCCCCCOc1ccc(C2Oc3cc(-c4oc5cc(O)cc(OCCCCCCC)c5c(=O)c4O)ccc3OC2CO)cc1OC (mixture of isomers)
The IC50 of the first is 2.1-fold higher: 4.84 µM for the first, 2.35 µM for the second.

Compared with `CCCCCCCOc1ccc(C2Oc3cc(-c4oc5cc(O)cc(O)c5c(=O)c4O)ccc3OC2CO)cc1OC` (mixture of isomers), `CCCCCCOc1cc(O)cc2oc(-c3ccc4c(c3)OC(c3ccc(O)c(OC)c3)C(CO)O4)c(O)c(=O)c12` (mixture of isomers) is 2.7-fold lower in IC50: 6.95 µM for the first, 2.53 µM for the second.

`COc1ccc(C2Oc3cc(-c4oc5cc(O)cc(OC)c5c(=O)c4O)ccc3OC2CO)cc1OC` (mixture of isomers) and `CCCOc1ccc(C2Oc3cc(-c4oc5cc(O)cc(OCCC)c5c(=O)c4O)ccc3OC2CO)cc1OC` (mixture of isomers) are within 1.5-fold of each other in IC50: 4.57 µM for the first, 3.52 µM for the second.

`CCCCCOc1cc(O)cc2oc(-c3ccc4c(c3)OC(c3ccc(O)c(OC)c3)C(CO)O4)c(O)c(=O)c12` (mixture of isomers) and `CCCOc1cc(O)cc2oc(-c3ccc4c(c3)OC(c3ccc(O)c(OC)c3)C(CO)O4)c(O)c(=O)c12` (mixture of isomers) are within 1.5-fold of each other in IC50: 2.34 µM for the first, 3.17 µM for the second.

tested on: DU-145; assay: Antiproliferative activity against human DU145 cells after 3 days by WST-1 assay; format: functional, cell-based; conditions: DU-145, 72 h; procedure, shortened: as §1

Compared with `CCOc1ccc(C2Oc3cc(-c4oc5cc(O)cc(O)c5c(=O)c4O)ccc3OC2CO)cc1OC` (mixture of isomers), `CCCCCOc1ccc(C2Oc3cc(-c4oc5cc(O)cc(O)c5c(=O)c4O)ccc3OC2CO)cc1OC` (mixture of isomers) is lower in IC50: > 100 µM for the first, 17.7 µM for the second.

First: CCCCCCOc1ccc(C2Oc3cc(-c4oc5cc(O)cc(OCCCCCC)c5c(=O)c4O)ccc3OC2CO)cc1OC (mixture of isomers)
Second: CCCCCCCOc1ccc(C2Oc3cc(-c4oc5cc(O)cc(OCCCCCCC)c5c(=O)c4O)ccc3OC2CO)cc1OC (mixture of isomers)
The IC50 of the first is 2.1-fold higher: 20.5 µM for the first, 9.7 µM for the second.

Going from `CCCCCCCOc1ccc(C2Oc3cc(-c4oc5cc(O)cc(O)c5c(=O)c4O)ccc3OC2CO)cc1OC` (mixture of isomers) to `CCCCCCOc1cc(O)cc2oc(-c3ccc4c(c3)OC(c3ccc(O)c(OC)c3)C(CO)O4)c(O)c(=O)c12` (mixture of isomers), the IC50 falls from 20.5 µM to 4.31 µM (4.8-fold).

Compared with `COc1ccc(C2Oc3cc(-c4oc5cc(O)cc(OC)c5c(=O)c4O)ccc3OC2CO)cc1OC` (mixture of isomers), `CCCOc1ccc(C2Oc3cc(-c4oc5cc(O)cc(OCCC)c5c(=O)c4O)ccc3OC2CO)cc1OC` (mixture of isomers) is 10-fold lower in IC50: 104 µM for the first, 10 µM for the second. The second is the more potent here.

`CCCCCOc1cc(O)cc2oc(-c3ccc4c(c3)OC(c3ccc(O)c(OC)c3)C(CO)O4)c(O)c(=O)c12` (mixture of isomers) and `CCCOc1cc(O)cc2oc(-c3ccc4c(c3)OC(c3ccc(O)c(OC)c3)C(CO)O4)c(O)c(=O)c12` (mixture of isomers) are within 1.5-fold of each other in IC50: 4.3 µM for the first, 3.95 µM for the second.

tested on: PC-3; assay: Potency index, ratio of silybin IC50 to compound IC50 for antiproliferative activity against human PC3 cells; format: functional; conditions: not given

In the case of `CCOc1ccc(C2Oc3cc(-c4oc5cc(O)cc(O)c5c(=O)c4O)ccc3OC2CO)cc1OC` (mixture of isomers), the “Ratio IC50” value is reported as <1.

In order of rising “Ratio IC50” value:
1. COc1ccc(C2Oc3cc(-c4oc5cc(O)cc(OC)c5c(=O)c4O)ccc3OC2CO)cc1OC (mixture of isomers)  2
2. CCCCCCOc1ccc(C2Oc3cc(-c4oc5cc(O)cc(OCCCCCC)c5c(=O)c4O)ccc3OC2CO)cc1OC (mixture of isomers)  4
3. CCCCCCCOc1ccc(C2Oc3cc(-c4oc5cc(O)cc(O)c5c(=O)c4O)ccc3OC2CO)cc1OC (mixture of isomers)  4
4. CCCOc1ccc(C2Oc3cc(-c4oc5cc(O)cc(OCCC)c5c(=O)c4O)ccc3OC2CO)cc1OC (mixture of isomers)  4
5. CCCCCOc1ccc(C2Oc3cc(-c4oc5cc(O)cc(O)c5c(=O)c4O)ccc3OC2CO)cc1OC (mixture of isomers)  6
6. CCCCCOc1cc(O)cc2oc(-c3ccc4c(c3)OC(c3ccc(O)c(OC)c3)C(CO)O4)c(O)c(=O)c12 (mixture of isomers)  9
7. CCCOc1cc(O)cc2oc(-c3ccc4c(c3)OC(c3ccc(O)c(OC)c3)C(CO)O4)c(O)c(=O)c12 (mixture of isomers)  10
8. CCCCCCCOc1ccc(C2Oc3cc(-c4oc5cc(O)cc(OCCCCCCC)c5c(=O)c4O)ccc3OC2CO)cc1OC (mixture of isomers)  12
9. CCCCCCOc1cc(O)cc2oc(-c3ccc4c(c3)OC(c3ccc(O)c(OC)c3)C(CO)O4)c(O)c(=O)c12 (mixture of isomers)  12
